What was measured:
[1] = target: T1, C-X-C chemokine receptor type 3 (Homo sapiens, UniProt P49682); assay: Displacement of [125I]-CXCL10 from human recombinant CXCR3 transfected in Flp-In-CHO cell membranes after 60 mins by gamma counting method
T1 sequence (P49682 whole entry): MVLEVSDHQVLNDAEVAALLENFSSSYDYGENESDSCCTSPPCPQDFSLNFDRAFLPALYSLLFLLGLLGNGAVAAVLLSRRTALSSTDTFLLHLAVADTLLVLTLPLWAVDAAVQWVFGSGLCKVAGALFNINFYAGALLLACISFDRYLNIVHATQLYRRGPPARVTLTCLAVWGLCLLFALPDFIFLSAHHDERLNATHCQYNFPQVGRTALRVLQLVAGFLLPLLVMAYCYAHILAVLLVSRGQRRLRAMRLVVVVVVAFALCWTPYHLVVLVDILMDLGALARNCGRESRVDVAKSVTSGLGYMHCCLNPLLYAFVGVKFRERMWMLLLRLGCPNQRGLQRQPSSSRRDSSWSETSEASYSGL

[2] = Metabolic stability in human liver microsomes assessed as parent compound remaining in presence of NADPH by LC-MS/MS method; type: ADME
Outline: (§1)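 Compound incubated with liver microsomes (human or mouse) plus NADPH at 37 °C. Loss of parent was followed by LC-MS-MS and reported as percent. Stability bands: low <40%, medium 40–60%, high >60%.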

[3] = Metabolic stability in mouse liver microsomes assessed as parent compound remaining in presence of NADPH by LC-MS/MS method; type: ADME; outline: as §1
[4] = Apparent permeability across human Caco2 cells after 2 hrs by LC-MS method; type: ADME, cell-based; conditions: Caco-2
Outline: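 Caco-2 monolayers checked for integrity, then dosed alongside high- and low-permeability controls. Apical and basal samples taken at 2 h. Four transport conditions: A-B at pH 6.5/7.4 (0% or 0.5% BSA apical, 5% BSA basal), and A-B and B-A at pH 7.4/7.4 (0.5% BSA both sides). Compound quantified by LC/MS. Rapid transport defined as Papp >20 nm/s.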

[5] = target: T2, Muscarinic acetylcholine receptor M2 (Homo sapiens) (UniProt P08172); assay: Displacement of [3H]AF-DX384 from recombinant human muscarinic M2 receptor expressed in CHO cells at 10 uM after 60 mins by scintillation counting method relative to control; type: cell-based
T2 sequence (whole entry): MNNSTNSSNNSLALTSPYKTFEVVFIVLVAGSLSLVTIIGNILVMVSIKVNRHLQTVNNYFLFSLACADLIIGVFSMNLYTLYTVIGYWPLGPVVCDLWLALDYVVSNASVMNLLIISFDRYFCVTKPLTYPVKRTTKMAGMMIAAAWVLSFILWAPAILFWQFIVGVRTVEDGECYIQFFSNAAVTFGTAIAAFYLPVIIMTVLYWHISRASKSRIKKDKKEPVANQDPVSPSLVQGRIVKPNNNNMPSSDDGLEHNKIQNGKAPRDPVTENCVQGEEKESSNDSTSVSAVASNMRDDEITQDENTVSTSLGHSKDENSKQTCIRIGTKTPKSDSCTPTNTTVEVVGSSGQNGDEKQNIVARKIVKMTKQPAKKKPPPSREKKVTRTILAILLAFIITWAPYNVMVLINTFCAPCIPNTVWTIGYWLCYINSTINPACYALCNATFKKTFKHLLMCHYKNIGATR

[6] = Intrinsic clearance in human hepatocytes assessed per 10^6 cells at 5 uM; type: ADME, cell-based, Hepatocyte
[7] = Absolute oral bioavailability in Balb/c mouse at 10 mg/kg; type: ADME, organism-based; conditions: in vivo
Outline: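 Male Balb/c mice dosed once orally at 10 mg/kg and once intravenously at 3 mg/kg. Either 4 animals per route were profiled individually, or sparse sampling used 24 mice with 3 per time point for mean profiles. Absolute oral bioavailability was derived from the two routes.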

Row | IC50 [1] [nM] | Stability [2] [%] | Stability [3] [%] | Papp at 2 h [4] [×10⁻⁶ cm/s] | inhibition [5] [%] | CLH [6] [mL/h] | bioavailability [7] [%] | SMILES
1 | 345 | 98 | 100 | 3.7 |  |  |  | COc1cc(CN(Cc2ccc(C(=O)O)cc2)[C@H](C)c2ccc(Cl)cc2)ccc1OCCN1C(=O)CCC1=O
2 | 4200 | 52 |  |  |  |  |  | COc1cc(CN(Cc2ccc(C(=O)O)cc2)C(c2ccc3c(c2)CCO3)C2CCCC2)ccc1OCCN1C(=O)CCC1=O (stereo unspecified)
3 | 120 | 4 | 7 |  |  |  |  | COc1cc(CN(C)C(C)c2ccc3c(c2)CCO3)ccc1OCCN1C(=O)CSC1=O (stereo unspecified)
4 | 443 |  |  |  |  |  |  | COc1cc(CN(C)C(C)c2ccc3c(c2)CCO3)ccc1NCCN1C(=O)CCC1=O (stereo unspecified)
5 |  | 56 | 92 | 3.95 | 98 |  |  | CC(c1ccc2c(c1)CCO2)N(Cc1ccc(OCCN2C(=O)CCC2=O)c(Cl)c1)C[C@H]1CC[C@H](C(=O)O)CC1 (stereo partly specified)
6 | 240 | 60 | 55 |  |  |  |  | COc1cc(CN(C)C(C)c2ccc3c(c2)CCO3)ccc1OCCN1C(=O)CNC1=O (stereo unspecified)
7 | 1800 |  |  |  |  |  |  | COc1cc(CNC(CC(C)C)c2ccc3c(c2)CCO3)ccc1OCCN1C(=O)CCC1=O (stereo unspecified)
8 | 1000 | 36 | 24 | 16.5 |  |  |  | COc1cc(CN(C[C@H]2CC[C@H](C(=O)O)CC2)[C@H]2CCc3cc(Cl)ccc32)ccc1CCCN1C(=O)CCC1=O
9 | 97 | 24 | 19 |  |  |  |  | COc1cc(CN(Cc2ccc(F)cc2)C(C)c2ccc3c(c2)CCO3)ccc1OCCN1C(=O)CCC1=O (stereo unspecified)
10 | 77 | 2 | 0 |  |  |  |  | COc1cc(CN(CC(C)O)C(C)c2ccc3c(c2)CCO3)ccc1OCCN1C(=O)CCC1=O (stereo unspecified)
11 | 340 | 28 | 24 |  |  |  |  | COc1cc(CN(Cc2ccc3c(c2)CCO3)C(C)c2ccc3c(c2)CCO3)ccc1OCCN1C(=O)CCC1=O (stereo unspecified)
12 | 154 |  |  |  |  |  |  | COc1cc(CN(C)[C@@H](C)c2ccc3c(c2)CCO3)ccc1OCCN1C(=O)CCC1=O
13 | 52 | 35 | 27 |  |  |  |  | COc1cc(CN(CC2CCCCC2)C(C)c2ccc3c(c2)CCO3)ccc1OCCN1C(=O)CCC1=O (stereo unspecified)
14 | 138 | 84 | 87 | 1.34 |  |  |  | COc1cc(CN(Cc2ccc(/C=C/C(=O)O)cc2)C(C)c2ccc3c(c2)CCO3)ccc1OCCN1C(=O)CCC1=O (stereo unspecified)
15 | 290 | 61 | 67 |  |  |  |  | COc1cc(CNCc2ccc3c(c2)CCO3)ccc1OCCN1C(=O)CCC1=O
16 |  | 54 | 55 | 6.62 |  |  |  | COc1cc(CN(C[C@H]2CC[C@H](C(=O)O)CC2)[C@@H]2CCc3cc(Cl)ccc32)ccc1OCCN1C(=O)CCC1=O
17 | 130 | 41 | 42 |  |  |  |  | COc1cc(CN(Cc2ccncc2)C(C)c2ccc3c(c2)CCO3)ccc1OCCN1C(=O)CCC1=O (stereo unspecified)
18 | 2200 | 48 | 13 |  |  |  |  | COc1cc(CN(CCN)C(C)c2ccc3c(c2)CCO3)ccc1OCCN1C(=O)CCC1=O (stereo unspecified)
19 | 1200 |  |  |  |  |  |  | CCCC(NCc1ccc(OCCN2C(=O)CCC2=O)c(OC)c1)c1ccc2c(c1)CCO2 (stereo unspecified)
20 | 230 | 29 | 19 |  |  |  |  | Cc1cc(CN(C)C(C)c2ccc3c(c2)CCO3)ccc1OCCN1C(=O)CCC1=O (stereo unspecified)
21 | 38 | 19 | 19 |  |  |  |  | CCC(c1ccc2c(c1)CCO2)N(Cc1ccc(OCCN2C(=O)CCC2=O)c(OC)c1)CC(C)C (stereo unspecified)
22 | 382 | 92 | 94 | 3.21 |  |  |  | COc1cc(CN(CCCC(=O)O)C(c2ccc3c(c2)CCO3)C2CCCC2)ccc1OCCN1C(=O)CCC1=O (stereo unspecified)
23 | 780 |  |  |  |  |  |  | COc1cc(CNC(C)(C)c2ccc3c(c2)CCO3)ccc1OCCN1C(=O)CCC1=O

Row | IC50 [1] [nM] | Stability [2] [%] | Stability [3] [%] | Papp at 2 h [4] [×10⁻⁶ cm/s] | inhibition [5] [%] | CLH [6] [mL/h] | bioavailability [7] [%] | SMILES
24 | 202 | 28 | 26 |  |  |  |  | COc1cc(CN(C)C(C)c2ccc3c(c2)CCO3)ccc1OCCN1C(=O)CN(C)C1=O (stereo unspecified)
25 | 110 | 5 | 5 |  |  |  |  | CCC(c1ccc2c(c1)CCO2)N(CC)Cc1ccc(OCCN2C(=O)CCC2=O)c(OC)c1 (stereo unspecified)
26 |  | 94 | 96 | 8.02 | 37 | 0.069 |  | CCc1cc(CN(C[C@H]2CC[C@H](C(=O)O)CC2)[C@H]2CCc3cc(Cl)ccc32)ccc1OCCN1C(=O)CCC1=O
27 | 607 | 61 | 62 |  |  |  |  | COc1cc(CNC(C)c2ccc3c(c2)CCO3)ccc1OCCN1C(=O)CCC1=O (stereo unspecified)
28 | 840 |  |  |  |  |  |  | COc1cc(CN(C[C@H]2CC[C@H](C(=O)OC)CC2)[C@H]2CCc3cc(Cl)ccc32)ccc1OCCN1C(=O)CCC1=O
29 | 330 |  |  |  |  |  |  | COc1cc(CN(C)C(CC(C)C)c2ccc3c(c2)CCO3)ccc1OCCN1C(=O)CCC1=O (stereo unspecified)
30 | 210 | 100 | 95 |  |  |  | 2 | COc1cc(CN(CCCC(=O)O)C(C)c2ccc3c(c2)CCO3)ccc1OCCN1C(=O)CCC1=O (stereo unspecified)
31 | 190 | 19 | 29 |  |  |  |  | COc1cc(CN(Cc2cccnc2)C(C)c2ccc3c(c2)CCO3)ccc1OCCN1C(=O)CCC1=O (stereo unspecified)
32 | 202 | 2 | 0 |  |  |  |  | COc1cc(CN(CC(C)=O)C(C)c2ccc3c(c2)CCO3)ccc1OCCN1C(=O)CCC1=O (stereo unspecified)
33 | 120 | 61 | 63 |  |  |  | 9 | COc1cc(CN(Cc2ccc(C(=O)O)cc2)C(C)c2ccc3c(c2)CCO3)ccc1OCCN1C(=O)CCC1=O (stereo unspecified)
34 | 3260 |  |  |  |  |  |  | COc1cc(CNC(c2ccc3c(c2)CCO3)C2CCCC2)ccc1OCCN1C(=O)CCC1=O (stereo unspecified)
35 | 110 | 9 | 8 |  |  |  |  | CCCC(c1ccc2c(c1)CCO2)N(C)Cc1ccc(OCCN2C(=O)CCC2=O)c(OC)c1 (stereo unspecified)
36 | 70 | 7 | 11 |  |  |  |  | COc1cc(CN(Cc2ccc3c(c2)CCO3)CC(C)C)ccc1OCCN1C(=O)CCC1=O
37 | 126 | 51 | 77 | 0.2 |  |  |  | COc1cc(CN(Cc2ccc(-c3nnn[nH]3)cc2)C(C)c2ccc3c(c2)CCO3)ccc1OCCN1C(=O)CCC1=O (stereo unspecified)
38 | 225 | 71 | 79 | 6.56 |  |  |  | COc1cc(CN(CC23CCC(C(=O)O)(CC2)CC3)C(C)c2ccc3c(c2)CCO3)ccc1OCCN1C(=O)CCC1=O (stereo unspecified)
39 | 187 | 14 | 17 |  |  |  |  | CC(c1ccc2c(c1)CCO2)N(C)Cc1ccc(OCCN2C(=O)CCC2=O)c(Cl)c1 (stereo unspecified)
40 |  | 98 | 92 | 0.98 | 54 |  | 17.3 | COc1cc(CN(C[C@H]2CC[C@H](C(=O)O)CC2)C(C)c2ccc3c(c2)CCO3)ccc1OCCN1C(=O)CCC1=O (stereo partly specified)
41 | 1060 |  |  |  |  |  |  | CCC(NCc1ccc(OCCN2C(=O)CCC2=O)c(OC)c1)c1ccc2c(c1)CCO2 (stereo unspecified)
42 | 160 | 60 | 78 | 1.46 |  |  |  | CCC(c1ccc2c(c1)CCO2)N(Cc1ccc(C(=O)O)cc1)Cc1ccc(OCCN2C(=O)CCC2=O)c(OC)c1 (stereo unspecified)
43 | 82 | 3 | 4 |  |  |  |  | COc1cc(CN(CCO)C(C)c2ccc3c(c2)CCO3)ccc1OCCN1C(=O)CCC1=O (stereo unspecified)
44 | 55 | 2 | 9 |  |  |  |  | COc1cc(CN(CC(C)C)C(C)c2ccc3c(c2)CCO3)ccc1OCCN1C(=O)CCC1=O (stereo unspecified)
45 |  | 15 | 3 | 7.24 |  |  |  | COc1cc(CN(C[C@H]2CC[C@H](C(=O)O)CC2)[C@H]2CCc3cc(Cl)ccc32)ccc1SCCN1C(=O)CCC1=O
46 | 790 |  |  |  |  |  |  | COc1cc(CN(C)[C@H](C)c2ccc3c(c2)CCO3)ccc1OCCN1C(=O)CCC1=O

— ChEMBL document CHEMBL3864163, “I. Discovery of a novel series of CXCR3 antagonists. Multiparametric optimization of N,N-disubstituted benzylamines” (Bioorg Med Chem Lett, 2016)
